A selection: hits, their analogues and other compounds. The true share with any hit is near 4.8%.
HSF-1 act: increases HSF-1 driven luciferase reporter signal; activation, % at 9 µM; AID 504408; 1.7% of 300,000 active; NIH3T3-HGL HSF-1 luciferase reporter, MG132, 8 h; 100% = twice DMSO control signal;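 active = mean replicate activation of at least 50% with a set share of replicates each reaching 50%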
GPR7 antagonist: antagonists of human GPR7 (neuropeptides B/W receptor 1). P48145. 1.1% of 290,000 active. AID 1861. GPR7-expressing cells, fluorescence antagonist assay. inhibition, % at 4.4 µM; in the data active = inhibition above about 16%, passing the limit was not always enough;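 note: cells stimulated with the agonist NPW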
Target sequence (P48145 whole entry, looked up): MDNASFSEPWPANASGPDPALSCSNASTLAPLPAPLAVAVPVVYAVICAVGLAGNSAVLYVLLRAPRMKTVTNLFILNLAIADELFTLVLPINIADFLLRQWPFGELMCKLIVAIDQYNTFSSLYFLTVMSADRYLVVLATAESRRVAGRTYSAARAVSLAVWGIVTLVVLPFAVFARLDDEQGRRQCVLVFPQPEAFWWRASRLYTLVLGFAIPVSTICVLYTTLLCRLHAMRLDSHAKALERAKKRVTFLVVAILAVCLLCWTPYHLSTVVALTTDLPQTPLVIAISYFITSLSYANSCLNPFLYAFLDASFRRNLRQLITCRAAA
T cruzi inh: T. cruzi replication inhibition | 1.4% of 300,000 active | T. cruzi beta-gal in NIH3T3, luminescence, 90 h | AID 1885 | inhibition, % (test concentration not listed);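 active = mean inhibition across valid replicates above about 55%, limit read from the data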;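 note: signal also drops with host cell toxicity which is not excluded here; higher percent means less beta-gal luminescence so fewer parasites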
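Assay system: NIH/3T3 host cells with β-galactosidase reporter T. cruzi; input: 5,000 host fibroblasts per well; compound: single 50 nL compound addition per well in DMSO; timing: ≥90 h infection period, 3 h prior cell attachment; measured by: GalScreen β-gal luminescence, detergent lysis, 60 min; evaluation: percent inhibition of parasite-derived β-gal signal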
697 NFkB inh: lowers PMA/ionomycin-induced NF-kB signal in 697 B cells. 697 B-cell NF-kB luciferase reporter, 16 h. inhibition, % at 4 µM. 0.33% of 330,000 active. AID 435022; in the data active = inhibition above about 35%
HSF1 inhib: HSF1 inhibition; 0.77% of 300,000 active; NIH3T3-HGL HSE-luciferase, MG132-induced, luminescence 8 h; hits give low values; activity change, negative = inhibition, % at 7.5 µM (by protocol);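 active = more than half of replicate wells show activity change below -50%, luminescence cut by over half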;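 note: luciferase reports HSF-1 transcriptional activity via heat shock element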
Jurkat NFkB inh: lowers PMA/ionomycin-induced NF-kB signal in Jurkat cells | PMA/ionomycin-induced NF-kB luciferase reporter, luminescence | inhibition, % at 4 µM | 0.53% of 330,000 active | AID 435003; in the data active = inhibition above about 50%
A number is an active result; – = inactive; · = not tested or not shown.

SMILES | HSF-1 act | GPR7 antagonist | T cruzi inh | 697 NFkB inh | HSF1 inhib | Jurkat NFkB inh
COc1ccc(-c2c[n+](CC(=O)c3ccccc3)c3n2CCCCC3)cc1 | – | – | – | – | – | –
COc1ccccc1N(CC(=O)NCCC1=CCCCC1)S(=O)(=O)c1ccccc1 | – | – | – | – | – | –
O=[N+]([O-])c1ccc(C2CN=C(Nc3ccccc3)S2)cc1 (stereo not given) | 64.5 | – | – | – | – | –
CC1=CC(C)(C)n2c(O)c(N=NC(N)=S)c3cccc1c32 | – | – | – | – | – | –
O=C(CCNS(=O)(=O)c1cccc2nsnc12)NCc1cccs1 | – | – | – | – | -80 | –
O=C(COc1cccc(C(F)(F)F)c1)Nc1ccc(S(=O)(=O)N2CCCCC2)cc1 | – | · | – | – | – | –
NS(=O)(=O)c1ccc(N2N=C(c3ccccc3)CC2c2ccccc2Br)cc1 (stereo not given) | · | · | · | – | · | ·
COc1ccc(CNCCc2ccc(Cl)cc2)cc1OCc1ccccc1 | – | – | 70 | – | – | –
CS(=O)(=O)c1ccc2nc(NC(=O)CN3C(=O)NC4(CCCC4)C3=O)sc2c1 | – | – | – | – | – | –
Cc1ccc(Sc2ccc(CN3CCCC3)cc2[N+](=O)[O-])cc1 | – | – | 88.4 | – | – | –
C=CCn1c(SCc2cc([N+](=O)[O-])cc3c2OCOC3)nc2cc(C(=O)O)ccc2c1=O | 63 | – | – | – | – | –
CCCn1c(NC(=O)c2ccccc2)nc2ccccc21 | – | – | – | – | – | –
Cc1cccc(NC(=O)c2ccc(COc3ccccc3)o2)n1 | – | – | – | – | – | –
COc1ccccc1-c1cc(C(=O)NC(C)C)no1 | 54 | – | – | – | – | –
O=[N+]([O-])c1cc(Br)c2nsnc2c1N1CCOCC1 | – | – | – | – | – | –
Cc1ccc2[nH]c(=O)c(CN(C(=O)c3cccc([N+](=O)[O-])c3)C(C)C)cc2c1 | – | – | – | – | -56.7 | –
O=C(CCC1CCCN(C(=O)c2cc3ccccc3o2)C1)NCc1ccc(F)c(F)c1 (stereo not given) | 52 | – | – | · | – | ·
COc1cnc(-c2ccccn2)nc1N(C)c1ccccc1 | – | – | 66 | – | – | –
COCCn1c(SCc2ccc(Cl)cc2)nc2c1c(=O)[nH]c(=O)n2C | 58 | · | – | – | – | –
Cc1cc(/C=C2/C(=O)NN(c3ccccc3)C2=O)c(C)n1-c1ccc(O)cc1 | – | – | – | – | -69.2 | –
COc1ccc(C(=O)Nc2nc3c(s2)Cc2cc(OC)ccc2-3)cc1 | – | – | – | – | – | –
CCNC(=S)NNC(=S)NCc1ccccc1 | – | – | – | – | – | –
Cc1cc(COc2ccccc2)oc1C(=O)O | – | – | – | – | – | –
CCSc1ncc(Cl)c(C(=O)Nc2ccccc2C)n1 | 55 | – | – | – | – | –
COc1ccc(OC2C(=O)N(Cc3ccc4c(c3)OCO4)C2c2sccc2C)cc1 (stereo not given) | – | – | – | – | -75.1 | –
SMILES | HSF-1 act | GPR7 antagonist | T cruzi inh | 697 NFkB inh | HSF1 inhib | Jurkat NFkB inh
Nc1nc(Oc2ccc(F)cc2)c(Br)c(=O)[nH]1 | – | – | – | – | -64 | –
O=C(c1ccco1)N1CCN(c2ccc(Cl)c(Cl)c2)CC1 | 99 | – | – | – | – | –
Cc1ccc(O)c(NC(=O)c2noc(C(C)C)c2[N+](=O)[O-])c1 | 73.2 | – | – | – | – | –
N#CC[n+]1cc(-c2ccc(Cl)cc2)n2c1CCC2 | – | – | – | – | – | –
O=c1c2ccccc2nc(SCc2cn3ccsc3n2)n1-c1ccccc1 | 65 | – | – | – | – | –
COC(=O)[C@]1(C)N[C@H](CN(C)S(=O)(=O)c2ccc(F)cc2)[C@@H]2C(=O)N(C)C(=O)[C@@H]21 | · | · | · | – | · | –
O=C(COC(=O)COc1ccc(Cl)cc1Cl)Nc1cccnc1Cl | 63 | – | – | – | – | –
CCOC(=O)Cc1csc(NC(=O)Cc2ccccc2[N+](=O)[O-])n1 | · | – | – | – | · | –
O=C(O)C1CC=CCC1C(=O)Nc1ccc2c(c1)OCCO2 (stereo not given) | – | – | – | – | -62 | –
CCOc1cc(C)c(C(C)C)cc1S(=O)(=O)N1CC(C)OC(C)C1 (stereo not given) | – | – | – | – | – | –
C=CCn1c(COc2ccccc2)nnc1SCc1ccc(C#N)cc1 | – | – | – | – | – | –
O=C(OC(c1ccccc1)c1nccc2ccccc12)c1cc([N+](=O)[O-])cc([N+](=O)[O-])c1 (stereo not given) | – | – | 57.8 | – | – | –
CC1CC(C)CN(C(=O)c2cc3cc(Br)cc(Br)c3o2)C1 (stereo not given) | 67 | – | – | – | – | –
Cc1c(C(=O)N2CCCCC2)c(S(=O)(=O)N2CCN(c3ccccc3F)CC2)c(C)n1C | – | – | – | – | – | –
Cc1c(CCOC(=O)c2cc([N+](=O)[O-])cc([N+](=O)[O-])c2)sc[n+]1CC(=O)c1ccccc1 | – | – | 69 | – | – | –
Cc1cc(C(=O)Nc2ccc(CC(=O)O)cc2)c(C)o1 | – | – | – | – | – | –
Cc1cccc(CN2CCC(C(=O)Nc3cccc(-c4cscn4)c3)CC2)n1 | 82.4 | – | – | – | – | –
Fc1cccc(CSc2ccc3nnc(-c4cccnc4)n3n2)c1 | – | – | – | – | – | –
Cc1ccsc1/C=N/N1CCN(Cc2ccccc2)CC1 | – | – | – | – | – | –
CSCCC(NS(=O)(=O)c1ccc(C)cc1)C(=O)N1CCN(S(=O)(=O)c2ccc(F)cc2)CC1 (stereo not given) | – | · | – | – | – | –
CCOC(=O)/C(=C\c1ccc([N+](=O)[O-])o1)NC(=O)c1ccccc1 | – | – | 68 | – | – | –
O=[N+]([O-])c1ccccc1/C=C/C=N/Nc1ccc(S(=O)(=O)Nc2ccc(Cl)cc2)cc1[N+](=O)[O-] | – | – | 68 | – | – | –
CCCCNc1nc(N(C)c2ccccc2)nc(-n2ccnc2)n1 | – | – | 61 | – | – | –
CCOC(=O)c1c(NC(=O)CSc2nc3ccc(C)cc3[nH]2)sc2c1CC(C)(C)NC2(C)C | – | · | 61 | – | – | –
COc1ccc(-n2cc(CN(C)C(C)c3ccncn3)c(-c3cccc(F)c3)n2)cc1 (stereo not given) | – | – | 66 | – | – | –
Cc1ccc(N(CC(=O)NCCc2ccc(F)cc2)S(=O)(=O)c2ccc(Cl)c([N+](=O)[O-])c2)c(C)c1 | 89 | 48 | – | – | – | –
C(=N\Nc1ccc2ccccc2n1)/c1ccc2c(c1)OCCO2 | – | – | – | – | -80 | –
COc1ccc(C(c2nnnn2CCc2ccccc2)N2CCN(C3CCCC3)CC2)cc1 (stereo not given) | – | – | – | – | – | –
CC(=O)N1CCN(C(=O)C(Cc2ccccc2)NC(=O)c2ccccc2)CC1 (stereo not given) | · | · | · | – | · | –
